Calls of active or inactive are those of the source. No cut-off for these calls is given here.
Legend:
[1] = species: Sus scrofa; experiment: Inhibition of porcine pancreatic lipase type 2 at 10 uM by FRET assay
[2] = test system: Bacteria; experiment: Inhibition of bacterial lipoprotein lipase at 10 uM by FRET assay
[3] = molecular target: T1, Diacylglycerol lipase-alpha (Homo sapiens) (UniProt Q9Y4D2); experiment: Inhibition of human DAGLalpha expressed in HEK293T cell membrane using [14C]SAG substrate at 10 uM in detergent free solution by […]; type: cell-based; conditions: HEK-293T
T1 sequence (whole entry): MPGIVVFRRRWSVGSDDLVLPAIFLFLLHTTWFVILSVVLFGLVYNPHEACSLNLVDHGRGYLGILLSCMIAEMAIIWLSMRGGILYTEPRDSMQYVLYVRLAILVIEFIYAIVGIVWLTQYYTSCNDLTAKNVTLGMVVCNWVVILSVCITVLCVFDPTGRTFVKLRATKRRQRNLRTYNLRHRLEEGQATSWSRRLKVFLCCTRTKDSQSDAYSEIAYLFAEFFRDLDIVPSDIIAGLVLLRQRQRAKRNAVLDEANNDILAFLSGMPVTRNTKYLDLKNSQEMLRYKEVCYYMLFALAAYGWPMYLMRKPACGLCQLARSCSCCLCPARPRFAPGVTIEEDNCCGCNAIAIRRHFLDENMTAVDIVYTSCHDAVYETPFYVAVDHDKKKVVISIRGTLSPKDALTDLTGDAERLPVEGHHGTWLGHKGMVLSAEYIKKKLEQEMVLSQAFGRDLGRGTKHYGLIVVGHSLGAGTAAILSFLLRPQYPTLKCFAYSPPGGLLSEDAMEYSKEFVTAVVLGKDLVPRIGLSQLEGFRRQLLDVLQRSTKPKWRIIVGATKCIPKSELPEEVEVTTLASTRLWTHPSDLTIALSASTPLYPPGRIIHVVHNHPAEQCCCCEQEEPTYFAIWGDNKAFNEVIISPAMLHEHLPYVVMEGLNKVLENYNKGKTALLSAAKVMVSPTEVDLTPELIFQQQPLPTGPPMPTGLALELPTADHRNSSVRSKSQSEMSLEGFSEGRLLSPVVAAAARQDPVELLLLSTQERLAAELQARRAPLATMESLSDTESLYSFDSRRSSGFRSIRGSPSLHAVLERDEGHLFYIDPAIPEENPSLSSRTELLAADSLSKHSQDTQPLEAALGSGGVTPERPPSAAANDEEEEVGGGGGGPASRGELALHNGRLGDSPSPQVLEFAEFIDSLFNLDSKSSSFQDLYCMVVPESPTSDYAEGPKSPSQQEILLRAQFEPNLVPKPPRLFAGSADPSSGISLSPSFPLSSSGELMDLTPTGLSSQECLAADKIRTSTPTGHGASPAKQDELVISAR

[4] = molecular target: T2, Diacylglycerol lipase-alpha (Mus musculus) (UniProt Q6WQJ1); experiment: Inhibition of mouse DAGLalpha expressed in HEK293T cell membrane using [14C]SAG substrate at 10000 nM by scintillation counting based radio-TLC assay; type: cell membranes; conditions: HEK-293T
T2 sequence (whole entry): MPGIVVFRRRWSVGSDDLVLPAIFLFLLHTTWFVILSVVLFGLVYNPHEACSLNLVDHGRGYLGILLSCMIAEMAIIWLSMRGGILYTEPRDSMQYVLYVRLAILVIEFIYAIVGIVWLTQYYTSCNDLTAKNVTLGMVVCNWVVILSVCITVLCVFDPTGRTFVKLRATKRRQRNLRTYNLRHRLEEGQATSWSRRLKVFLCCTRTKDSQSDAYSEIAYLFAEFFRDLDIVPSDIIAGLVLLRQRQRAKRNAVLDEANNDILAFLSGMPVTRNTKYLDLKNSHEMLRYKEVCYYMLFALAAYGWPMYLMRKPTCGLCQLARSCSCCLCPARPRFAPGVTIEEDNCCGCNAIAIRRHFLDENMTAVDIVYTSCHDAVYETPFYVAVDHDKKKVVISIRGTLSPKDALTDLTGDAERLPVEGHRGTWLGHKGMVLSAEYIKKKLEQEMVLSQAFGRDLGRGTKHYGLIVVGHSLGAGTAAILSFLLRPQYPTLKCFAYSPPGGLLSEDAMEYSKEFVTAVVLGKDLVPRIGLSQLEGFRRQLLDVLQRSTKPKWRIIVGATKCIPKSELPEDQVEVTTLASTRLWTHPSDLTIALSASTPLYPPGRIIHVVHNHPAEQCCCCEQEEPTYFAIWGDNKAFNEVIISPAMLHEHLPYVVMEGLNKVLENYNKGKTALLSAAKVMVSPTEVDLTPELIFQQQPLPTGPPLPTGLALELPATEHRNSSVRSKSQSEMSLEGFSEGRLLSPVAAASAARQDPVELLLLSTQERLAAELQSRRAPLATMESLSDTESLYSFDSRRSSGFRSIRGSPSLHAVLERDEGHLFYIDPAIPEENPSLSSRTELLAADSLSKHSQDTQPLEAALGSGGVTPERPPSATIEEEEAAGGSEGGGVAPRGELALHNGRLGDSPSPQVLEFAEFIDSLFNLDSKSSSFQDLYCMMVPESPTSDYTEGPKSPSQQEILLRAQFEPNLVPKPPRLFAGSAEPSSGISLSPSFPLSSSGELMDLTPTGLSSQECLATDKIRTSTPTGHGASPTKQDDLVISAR

[5] = molecular target: T2, Diacylglycerol lipase-alpha (Mus musculus); experiment: Inhibition of mouse DAGLalpha expressed in HEK293T cell membrane using [14C]SAG substrate at 10 nM by scintillation counting based radio-TLC assay; type: cell membranes; conditions: HEK-293T
[6] = molecular target: T3, Monoglyceride lipase (Homo sapiens) (UniProt Q99685); experiment: Inhibition of human N-terminal histidine tagged full length MAGL expressed in Escherichia coli at 10 uM by coumarin ester substrate fluorescence assay
T3 sequence (whole entry): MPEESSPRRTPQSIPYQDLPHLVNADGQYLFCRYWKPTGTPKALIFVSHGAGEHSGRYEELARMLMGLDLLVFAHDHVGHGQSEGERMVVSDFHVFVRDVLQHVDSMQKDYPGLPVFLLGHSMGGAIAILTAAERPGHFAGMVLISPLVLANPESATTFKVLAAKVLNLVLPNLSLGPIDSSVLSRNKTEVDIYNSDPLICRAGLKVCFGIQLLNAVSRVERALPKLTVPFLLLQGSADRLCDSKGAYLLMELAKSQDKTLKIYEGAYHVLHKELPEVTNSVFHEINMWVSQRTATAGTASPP

[7] = molecular target: T1, Diacylglycerol lipase-alpha (Homo sapiens); experiment: Inhibition of human DAGLalpha expressed in HEK293T cell membrane using [14C]SAG substrate at 10 uM in detergent free solution by scintillation counting based radio-TLC assay; conditions: HEK-293T
[8] = molecular target: T1, Diacylglycerol lipase-alpha (Homo sapiens); experiment: Inhibition of human DAGLalpha expressed in HEK293T cell membrane using [14C]SAG substrate at 10 uM using JZL184 pretreated protein in detergent free solution by […]; type: cell-based; conditions: HEK-293T
[9] = molecular target: T4, Fatty-acid amide hydrolase 1 (Rattus norvegicus, UniProt P97612); experiment: Inhibition of rat histidine tagged FAAH expressed in Escherichia coli by coumarin ester substrate fluorescence assay
T4 sequence (P97612 whole entry): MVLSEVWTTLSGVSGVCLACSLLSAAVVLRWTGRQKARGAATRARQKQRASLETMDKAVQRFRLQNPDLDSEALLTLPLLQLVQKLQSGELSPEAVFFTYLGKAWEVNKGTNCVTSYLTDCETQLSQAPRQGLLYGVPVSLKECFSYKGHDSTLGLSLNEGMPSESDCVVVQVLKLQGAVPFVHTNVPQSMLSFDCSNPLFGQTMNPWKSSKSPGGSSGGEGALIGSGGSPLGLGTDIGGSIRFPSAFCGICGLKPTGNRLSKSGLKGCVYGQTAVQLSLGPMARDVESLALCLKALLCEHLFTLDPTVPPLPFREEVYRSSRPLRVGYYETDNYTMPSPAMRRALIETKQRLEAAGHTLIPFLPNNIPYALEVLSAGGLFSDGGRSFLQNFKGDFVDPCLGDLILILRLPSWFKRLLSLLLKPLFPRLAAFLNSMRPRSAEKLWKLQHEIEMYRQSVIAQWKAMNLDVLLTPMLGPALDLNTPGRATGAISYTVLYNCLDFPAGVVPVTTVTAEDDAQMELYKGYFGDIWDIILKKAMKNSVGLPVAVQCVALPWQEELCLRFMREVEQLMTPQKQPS

[10] = molecular target: T5, Fatty-acid amide hydrolase 1 (Rattus norvegicus) (UniProt P97612); experiment: Inhibition of rat histidine tagged FAAH expressed in Escherichia coli at 10 uM by coumarin ester substrate fluorescence assay
T5 sequence (whole entry): T4 sequence (P97612 whole entry)

[11] = molecular target: T6, Diacylglycerol lipase-alpha (Homo sapiens, UniProt Q9Y4D2); experiment: Inhibition of human DAGLalpha
T6 sequence (Q9Y4D2 whole entry): T1 sequence (whole entry)

[12] = molecular target: T3, Monoglyceride lipase (Homo sapiens); experiment: Inhibition of human N-terminal histidine tagged full length MAGL expressed in Escherichia coli at 100 nM by coumarin ester substrate fluorescence assay
[13] = molecular target: T5, Fatty-acid amide hydrolase 1 (Rattus norvegicus); experiment: Inhibition of rat histidine tagged FAAH expressed in Escherichia coli at 1 uM by coumarin ester substrate fluorescence assay
[14] = molecular target: T1, Diacylglycerol lipase-alpha (Homo sapiens); experiment: Inhibition of human DAGLalpha expressed in HEK293T cell membrane using [14C]SAG substrate at 10 uM in presence of 0.015% Triton X-100 by scintillation counting based radio-TLC assay; type: cell membranes; conditions: HEK-293T
Summary of the method: (§1)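 Sonicated HEK293T protein (100 μg) in 50 mM Tris pH 7.4 with 10 mM CaCl2. Inhibitor in DMSO (10% DMSO standard) preincubated 15 min at 37 °C. [14C]SAG was added to 20 μM final for 20 min at 37 °C, with Triton X-100 where the line states it. Quenched with 2:1 CHCl3/MeOH. Silica TLC in CHCl3/MeOH/NH4OH 86:14:0.75, then 12 h phosphorimaging. Activity = (2-AG+AA)/(2-AG+AA+SAG). Background-subtracted; n=1–2.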

[15] = molecular target: T1, Diacylglycerol lipase-alpha (Homo sapiens); experiment: Inhibition of human DAGLalpha expressed in HEK293T cell membrane using [14C]SAG substrate at 10 uM in detergent free solution using JZL184 pretreated protein by scintillation counting based radio-TLC assay; type: cell membranes; conditions: HEK-293T
Summary of the method: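 Same hDAGLα radio-TLC as above: Tris/CaCl2 pH 7.4, 15 min inhibitor preincubation at 37 °C, 20 μM [14C]SAG for 20 min at 37 °C, TLC with phosphorimaging, activity as (2-AG+AA)/total label.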

[16] = molecular target: T1, Diacylglycerol lipase-alpha (Homo sapiens); experiment: Inhibition of human DAGLalpha expressed in HEK293T cell membrane using [14C]SAG substrate at 10 uM in presence of 0.05% Triton X-100 by scintillation counting based radio-TLC assay; type: cell membranes; conditions: HEK-293T; summary of the method: as §1
[17] = molecular target: T1, Diacylglycerol lipase-alpha (Homo sapiens); experiment: Inhibition of human DAGLalpha expressed in HEK293T cell membrane using [14C]SAG substrate at 10 uM in presence of 0.05% Triton X-100 by […]; type: cell-based; conditions: HEK-293T

NC(=O)c1cccc(-c2cccc(OC(=O)NC3CCCCC3)c2)c1
inhibition [1]: 68%
inhibition [2]: 21%
inhibition [3]: 22%
inhibition [4]: < 0%
inhibition [5]: inactive
inhibition [6]: 18%
inhibition [7]: inactive
inhibition [8]: 7%

O=S(=O)(F)Cc1ccccc1 [PHENYLMETHYLSULFONYLFLUORIDE]
inhibition [2]: < 0%
inhibition [5]: inactive
IC50 [9]: 833 nM

O=C(Oc1ccc([N+](=O)[O-])cc1)N1CCN(Cc2cccc(Oc3ccccc3)c2)CC1
inhibition [1]: 43%
inhibition [2]: < 0%
inhibition [3]: 84%
inhibition [4]: 10%
inhibition [5]: inactive
inhibition [7]: inactive
inhibition [8]: 55%

O=C(NCCCCCCNC(=O)ON=C1CCCCC1)ON=C1CCCCC1
inhibition [1]: 78%
inhibition [2]: < 0%
inhibition [3]: 70%
inhibition [6]: 22%
IC50 [9]: 2240 nM
inhibition [10]: 95%
inhibition [7]: 30%
IC50 [11]: 65 µM
inhibition [8]: 40%

CCCCCCC[C@H]1OC(=O)[C@H]1CCCCCC (racemic)
inhibition [1]: 94%
inhibition [2]: 33%
inhibition [12]: 66%
inhibition [6]: 100%
inhibition [13]: 13%
inhibition [10]: 94%
inhibition [14]: 25%
inhibition [8]: 65%

O=C(N[C@H]1COC1=O)OCc1ccccc1
inhibition [1]: < 0%
inhibition [2]: < 0%
inhibition [3]: 17%
inhibition [5]: inactive
inhibition [6]: 13%
inhibition [10]: 10%
inhibition [15]: < 0%
inhibition [7]: inactive
inhibition [8]: 7%

CCCCCCC[C@@H]1OC(=O)[C@H]1CCCCCC (racemic)
inhibition [1]: 96%
inhibition [2]: 67%
inhibition [6]: 55%
inhibition [10]: 79%
inhibition [14]: 37%
inhibition [8]: 69%

CCCCCCCCCCCCCC1CC(=O)O1 (racemic)
inhibition [1]: 38%
inhibition [2]: < 0%
inhibition [3]: 14%
inhibition [4]: < 0%
inhibition [6]: 4%
inhibition [10]: 10%
inhibition [14]: 45%
inhibition [16]: 25%
inhibition [17]: 72%

Reference: ChEMBL document CHEMBL2169869, “Assay and inhibition of diacylglycerol lipase activity” (Bioorg Med Chem Lett, 2012)
